High-throughput results deposited in PubChem by The Scripps Research Institute Molecular Screening Center.
The list is not random: actives were taken first. Their share in the collection is about 2.9%.
TCR-CD3 inh = human TCR-CD3 binding inhibition. TAMRA-labeled TCR probe fluorescence, biochemical. inhibition, % at 9.4 µM. 360,000 tested, 0.37% active; in the data active means inhibition above about 19%;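 further: recombinant mutant TCR 2C K166C tagged with TAMRA read by polarization; 0% = receptor in buffer alone and 100% = receptor with positive control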
PAD4 inh = PAD4 (human) enzyme inhibition; Q9UM07; recombinant PAD4, RCA probe fluorescence polarization; inhibition, % at 6.36 µM; 330,000 tested, 0.41% active;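 active means percent inhibition above a cutoff equal to the mean of all tested compounds plus 3 SD, cut at about 15% in these data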;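 further: 0% = PAD4 with RCA probe and DMSO and 100% = probe without PAD4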
ABHD4 inh = ABHD4 (mouse) inhibition, primary FP screen | 370,000 tested, 0.54% active | Q8VD66 | inhibition, % at 8.92 µM | AID 720543 | purified mABHD4, FP-Rh probe fluorescence polarization;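 active means inhibition exceeding the mean over every tested compound plus 3 SD, cut at about 30% in these data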;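 further: 0% = plate median of compound wells and 100% = S159A mutant with DMSO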
Target sequence (Q8VD66 whole entry, looked up): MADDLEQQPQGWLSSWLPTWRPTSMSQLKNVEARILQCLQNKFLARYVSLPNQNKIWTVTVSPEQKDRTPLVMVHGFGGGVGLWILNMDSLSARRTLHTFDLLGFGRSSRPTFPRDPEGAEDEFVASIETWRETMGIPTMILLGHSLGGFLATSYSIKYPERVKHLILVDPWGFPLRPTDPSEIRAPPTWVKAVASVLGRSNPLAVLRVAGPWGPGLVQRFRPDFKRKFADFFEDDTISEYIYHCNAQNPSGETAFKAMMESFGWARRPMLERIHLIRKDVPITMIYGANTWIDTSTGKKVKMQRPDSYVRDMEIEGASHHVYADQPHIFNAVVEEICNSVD
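Test system: mABHD4 protein | Buffer or medium: HEPES pH 7.0 buffer, 150 mM NaCl, 0.01% Pluronic F-127 | Probe or stimulus: FP-Rh fluorescent activity-based probe, added after compound pre-incubation | Timing: Pre-incubation 45 min, probe exposure 60 min, at 25 °C | Technique: Fluorescence polarization, excitation 525 nm, emission 598 nm, BODIPY TMR filters | Repeats: Single well per compound (singlicate)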
HTRA1 inh = HTRA1 (human) protease inhibition; Q92743; 340,000 tested, 0.5% active; inhibition, % at 5.96 µM; recombinant HTRA1, FP-rhodamine activity-based probe, fluorescence polarization; in the data active means inhibition above about 36%;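 further: 0% = enzyme with DMSO and 100% = wells lacking enzyme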
PRMT1 FP inh = PRMT1 (human) inhibition, primary screen | 370,000 tested, 1.3% active | inhibition, % at 2.79 µM | AID 652257 | recombinant PRMT1, activity-based probe fluorescence polarization | Q99873;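 active means inhibition above about 21% made by adding two undisclosed values, limit read from the data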
SIAE inh = human SIAE inhibition, primary screen | SIAE FP-Rh probe binding, fluorescence polarization | inhibition, % at 9.66 µM | 370,000 tested, 0.69% active | AID 1053197;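 active means inhibition above a cutoff: mean of compounds within the control limits plus 3 SD of those, cut at about 17% in these data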;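 further: 0% = plate median of compound wells and 100% = probe without SIAE protein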
PRMT1 confirm = PRMT1 (human) inhibition, FP confirmation. shares compounds with PRMT1 FP inh. recombinant His-PRMT1, activity-based probe fluorescence polarization. inhibition, % at 2.79 µM. 3,300 tested, 42% active;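 active means mean inhibition across replicates above the hit cutoff derived for the earlier primary screen, cut at about 22% in these data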
Active calls of the source: *.

Screening COC(=O)C1CN(Cc2ccc(C)cc2)CCS(=O)(=O)N1Cc1cn(Cc2ccccc2)nn1 (centres undefined) returned ABHD4 inh 4.8, PRMT1 FP inh -2.5 and SIAE inh 0.5.
CCSc1n[nH]c(=O)n1C was read as TCR-CD3 inh -1.7, ABHD4 inh -7.5, PRMT1 FP inh 2.5 and SIAE inh 0.0.
COc1cccc(C2=CC(=O)CC(c3ccco3)C2)c1 (centres undefined) was read as TCR-CD3 inh -1.3, PAD4 inh 0.3, ABHD4 inh -5.9, HTRA1 inh -21.5, PRMT1 FP inh 31.4*, SIAE inh 1.9 and PRMT1 confirm 3.2.
NC(=O)/C=C\C(=O)Nc1cccc(C(F)(F)F)c1 was read as TCR-CD3 inh -4.9, PAD4 inh 6.0, ABHD4 inh 6.8, HTRA1 inh -1.4, PRMT1 FP inh 50.7*, SIAE inh -5.4 and PRMT1 confirm 25.0*.
For O=C(O)CCc1ccc(-c2ccc(Br)cc2)o1 the results were TCR-CD3 inh 4.8, PAD4 inh -1.7, ABHD4 inh 1.3, HTRA1 inh -0.3, PRMT1 FP inh 62.3*, SIAE inh 4.2 and PRMT1 confirm 62.2*.
Screening CCC(/C=C1\Sc2ccc(OC)cc2N1CCO)=C\c1sc2ccc(OC)cc2[n+]1CCO returned TCR-CD3 inh -125.4, PAD4 inh -137.2, ABHD4 inh -234.7, HTRA1 inh -153.3, PRMT1 FP inh 69.8*, SIAE inh -14.3 and PRMT1 confirm 7.0.
Screening CC1Cc2ccccc2N1CC(=O)c1c(N)n(Cc2ccccc2)c(=O)n(C)c1=O (centres undefined) returned TCR-CD3 inh -1.7, PAD4 inh 0.3, ABHD4 inh 4.1, HTRA1 inh 5.2, PRMT1 FP inh 3.1 and SIAE inh 5.6.
COc1ccc([C@H]2OC(=O)C[C@H]2C(=O)N2CCN(c3ccccc3Cl)CC2)cc1OC was read as ABHD4 inh -3.1, PRMT1 FP inh -1.3 and SIAE inh -2.2.
O=C(CSc1nc2ccccc2s1)NNC(=S)Nc1ccccc1 was read as TCR-CD3 inh 5.7, PAD4 inh 0.5, ABHD4 inh 0.1, HTRA1 inh -0.5, PRMT1 FP inh 0.8 and SIAE inh -8.7.
`c1cncc(CNc2ccc3c(c2)OCO3)c1` gave TCR-CD3 inh -11.1, PAD4 inh -2.0, ABHD4 inh 12.4, HTRA1 inh 8.9, PRMT1 FP inh 74.7*, SIAE inh -4.5 and PRMT1 confirm 9.2.
`Nc1nc(-c2cc(O)ccc2[N+](=O)[O-])cc(-c2ccccc2)c1[N+](=O)[O-]` gave TCR-CD3 inh 5.3, ABHD4 inh 11.3, HTRA1 inh 13.1, PRMT1 FP inh 27.4*, SIAE inh 16.0 and PRMT1 confirm 17.7.
Screening O=C(CCNC(=O)c1ccco1)NCCc1ccc(Cl)cc1 returned TCR-CD3 inh 3.7, ABHD4 inh -0.8, HTRA1 inh 3.5, PRMT1 FP inh 47.4*, SIAE inh -2.6 and PRMT1 confirm 1.1.
For Brc1ccc(-c2nn3c(-c4ccco4)nnc3s2)o1 the results were TCR-CD3 inh 18.8, PAD4 inh -0.1, ABHD4 inh 6.9, HTRA1 inh 7.3, PRMT1 FP inh 53.5*, SIAE inh 1.3 and PRMT1 confirm 15.2.
Screening C#CCCN([C@H](C(=O)OC)C(C)C)S(=O)(=O)c1ccccc1Br returned ABHD4 inh -3.2, PRMT1 FP inh -1.5 and SIAE inh 1.8.
O=C(NC1CC1)c1cc(=S)[nH]c2ccccc12 was read as TCR-CD3 inh 0.3, PAD4 inh -2.7, ABHD4 inh 6.9, HTRA1 inh 3.7, PRMT1 FP inh 39.1*, SIAE inh 6.4 and PRMT1 confirm 18.9.
Screening O=C(NCCc1ccccc1Cl)[C@@H]1CCCN1C(=O)[C@H](Cc1cccnc1)NC(=O)N1CCOCC1 returned TCR-CD3 inh -4.5, ABHD4 inh 1.0, PRMT1 FP inh 4.2 and SIAE inh -5.0.
For O=C(Nc1nc2cc3c(cc2s1)OCCO3)c1ccncc1 the results were TCR-CD3 inh 2.8, PAD4 inh -8.2, ABHD4 inh 0.9, HTRA1 inh 12.4, PRMT1 FP inh -2.5 and SIAE inh 16.8.
